Measured values: ChEMBL document CHEMBL1141513, “Synthesis and evaluation of [123I] labeled iodovinyl amino acids syn-, anti-1-amino-3-[2-iodoethenyl]-cyclobutane-1-carboxylic acid, and 1-amino-3-iodomethylene-cyclobutane-1-carboxylic acid as potential SPECT brain tumor imaging agents” (Bioorg Med Chem Lett, 2008)

Experiments:
[1] = Drug uptake in tumor cells in Fischer rat transplanted with rat 9L cells after 60 mins; format: ADME, Neoplasm; settings: read-out: Drug uptake
Summary of the method: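 Fischer rats bearing intracranially implanted 9L gliosarcoma tumours received the [123I]-labelled amino acid by injection. Radioactivity in tumour and normal tissues was counted at 30, 60 and 120 min post-injection, with n=5 per time point. Values were expressed as percent injected dose per gram tissue (%ID/g).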

[2] = species: Rattus norvegicus; assay: Ratio of drug uptake in tumor to brain in Fischer rat transplanted with rat 9L cells; format: ADME, organism-based
Summary of the method: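 Fischer rats with intracranial 9L gliosarcoma received [123I] tracer; tumor and brain radioactivity measured at 30, 60, 120 min p.i. (n=5 per time point) as %ID/g, ratio taken as tumor over brain uptake.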

[3] = tested on: 9L; assay: Inhibition of drug uptake in rat 9L cells; format: cell-based
Summary of the method: (§1)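 9L rat gliosarcoma cells incubated with [123I] tracer in HBSS for 30 min at 37°C, with or without 10 mM BCH (L-type transport inhibitor) or MeAIB (A-type inhibitor); uptake expressed as %ID per 1×10^6 cells, inhibition relative to uninhibited controls; significance by 1-way ANOVA.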

[4] = tested on: 9L; assay: Inhibition of drug uptake in rat 9L cells in presence of 10 mM BCH relative to control; format: cell-based; summary of the method: as §1
[5] = Drug uptake in tumor cells of Fischer rat brain transplanted with rat 9L cells; format: ADME, cell-based; settings: read-out: Drug uptake
Summary of the method: (§2)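 [123I]-labelled amino acid given to Fischer rats bearing intracranially implanted 9L gliosarcoma; tumor and normal tissue radioactivity counted at 30, 60 and 120 min post injection, n=5 per time point; expressed as percent injected dose per gram tissue (%ID/g).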

[6] = Drug uptake in normal brain tissue in Fischer rat transplanted with rat 9L cells; format: ADME, tissue-based; summary of the method: as §2
[7] = tested on: 9L; assay: Inhibition of drug uptake in rat 9L cells in presence of 10 mM MeAIB relative to control; format: cell-based; summary of the method: as §1

Row | Structure (SMILES) | Ratio [2] | Drug uptake [3] [%ID] | Drug uptake [4] [%] | tissue uptake [5] [%ID/g] | tissue uptake [6] [%ID/g] | Activity [7] | tissue uptake at 1 h [1] [%ID/g]
1 | N[C@]1(C(=O)O)C[C@@H](C[18F])C1 | 8.9 | – | – | – | – | – | 2.5
2 | NC1(C(=O)O)CC(=C[123I])C1 (configuration not stated) | 4.7 | 8.4 | 92.3 | 0.83 | < 0.4 | – | –
3 | N[C@]1(C(=O)O)C[C@H](C[18F])C1 | 6.9 | – | – | – | – | – | 1.59

Now from value to compound, other results behind:

Row | Ratio [2] | Drug uptake [3] [%ID] | Drug uptake [4] [%] | tissue uptake [5] [%ID/g] | tissue uptake [6] [%ID/g] | Activity [7] | Structure (SMILES) | tissue uptake at 1 h [1] [%ID/g]
4 | 6.5 | 8.4 | 92.3 | 0.83 | < 0.4 | – | N[C@]1(C(=O)O)C[C@@H](/C=C/[123I])C1 | –
5 | 7.3 | 8.4 | 92.3 | 0.83 | < 0.4 | Not Active | N[C@]1(C(=O)O)C[C@H](/C=C/[123I])C1 | –
6 | 6.6 | – | – | – | – | – | N[C@]1(C(=O)O)C[C@@H]([18F])C1 [FLUCICLOVINE F18] | 1.72
